The source made the active and inactive calls.
Assays:
[1] = biological target: D(2) dopamine receptor (Homo sapiens) (UniProt P14416); assay: Displacement of [3H]N-methylspiperone from human dopamine D2 receptor at 10 uM after 90 mins by microbeta counting analysis
Summary of the method: (§1)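 Primary radioligand displacement screen, run by PDSP/NIMH. Receptor panel includes muscarinic M1–M5. Activity threshold 10 μM. Targets with significant binding went on to secondary Ki assays.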

[2] = biological target: 5-hydroxytryptamine receptor 1B (Homo sapiens) (UniProt P28222); assay: Displacement of [3H]5-CT from human serotonin 5-HT1B receptor expressed in HEK cells at 10 uM after 90 mins by microbeta counting analysis; assay type: cell-based; conditions: HEK293; summary of the method: as §1
[3] = biological target: Mu-type opioid receptor (Homo sapiens) (UniProt P35372); assay: Displacement of [3H]DAMGO from mu opioid receptor (unknown origin) expressed in HEK cells at 10 uM after 90 mins by microbeta counting analysis; assay type: cell-based; conditions: HEK293; summary of the method: as §1
[4] = biological target: Muscarinic acetylcholine receptor M3 (Homo sapiens) (UniProt P20309); assay: Binding affinity to human M3 receptor expressed in CHO Flp-In cells at 10 uM after 90 mins by microbeta counting analysis; assay type: cell-based; summary of the method: as §1
[5] = biological target: Kappa-type opioid receptor (Homo sapiens) (UniProt P41145); assay: Displacement of [3H]U69593 from kappa opioid receptor (unknown origin) expressed in HEK cells at 10 uM after 90 mins by microbeta counting analysis; assay type: cell-based; conditions: HEK293; summary of the method: as §1
[6] = biological target: 5-hydroxytryptamine receptor 3A (Homo sapiens) (UniProt P46098); assay: Displacement of [3H]GR65630 from human serotonin 5-HT3 receptor expressed in HEKT cells at 10 uM after 90 mins by microbeta counting analysis; assay type: cell-based; summary of the method: as §1
[7] = biological target: Voltage-gated L-type calcium channel (Rattus norvegicus, UniProt P22002+Q02485+P27732); assay: Binding affinity to rat calcium channel at 10 uM after 90 mins by microbeta counting analysis; conditions: 1.5 h; summary of the method: as §1
[8] = biological target: GABA-A receptor; anion channel (Homo sapiens) (UniProt P14867+P47870+P18507+P28472+P48169+Q99928+Q9UN88+P34903+O00591+O14764+Q8N1C3+P18505+P78334+P47869+P31644+Q16445); assay: Displacement of [3H]Muscimol from rat GABAA receptor at 10 uM after 90 mins by microbeta counting analysis; assay type: protein-complex assay; conditions: target entry is the homologue from another species; summary of the method: as §1
[9] = biological target: Beta-1 adrenergic receptor (Homo sapiens) (UniProt P08588); assay: Binding affinity to human adrenergic beta1 receptor expressed in CHO Flp-In cells at 10 uM after 90 mins by microbeta counting analysis; assay type: cell-based; summary of the method: as §1
[10] = biological target: Muscarinic acetylcholine receptor M5 (Homo sapiens) (UniProt P08912); assay: Binding affinity to human M5 receptor expressed in CHO cells at 10 uM after 90 mins by microbeta counting analysis; assay type: cell-based; summary of the method: as §1
[11] = biological target: 5-hydroxytryptamine receptor 1D (Homo sapiens) (UniProt P28221); assay: Displacement of [3H]5-CT from human serotonin 5-HT1D receptor expressed in HEKT cells at 10 uM after 90 mins by microbeta counting analysis; assay type: cell-based; summary of the method: as §1
[12] = biological target: D(4) dopamine receptor (Homo sapiens) (UniProt P21917); assay: Displacement of [3H]N-methylspiperone from human dopamine D4 receptor at 10 uM after 90 mins by microbeta counting analysis; summary of the method: as §1
[13] = biological target: Muscarinic acetylcholine receptor M1 (Homo sapiens) (UniProt P11229); assay: Binding affinity to human M1 receptor expressed in CHO cells at 10 uM after 90 mins by microbeta counting analysis; assay type: cell-based; summary of the method: as §1
[14] = biological target: 5-hydroxytryptamine receptor 7 (Homo sapiens) (UniProt P34969); assay: Displacement of [3H]LSD from human serotonin 5-HT7 receptor expressed in HEK cells at 10 uM after 90 mins by microbeta counting analysis; assay type: cell-based; conditions: HEK293; summary of the method: as §1
[15] = biological target: Alpha-2C adrenergic receptor (Homo sapiens) (UniProt P18825); assay: Displacement of [3H]rauwolscine from adrenergic alpha2C receptor (unknown origin) expressed in MDCK cells at 10 uM after 90 mins by microbeta counting analysis; assay type: cell-based; summary of the method: as §1
[16] = biological target: Beta-2 adrenergic receptor (Homo sapiens) (UniProt P07550); assay: Displacement of [3H]CGP12177 from human adrenergic beta2 receptor expressed in HEK Flp-In cells at 10 uM after 90 mins by microbeta counting analysis; assay type: cell-based; conditions: HEK293; summary of the method: as §1
[17] = biological target: 5-hydroxytryptamine receptor 4 (Homo sapiens) (UniProt Q13639); assay: Displacement of [3H]GR113808 from human serotonin 5-HT4 receptor at 10 uM after 90 mins by microbeta counting analysis; summary of the method: as §1
[18] = biological target: Histamine H2 receptor (Homo sapiens) (UniProt P25021); assay: Binding affinity to human H2 histamine receptor expressed in HEK cells at 10 uM after 90 mins by microbeta counting analysis; assay type: cell-based; conditions: HEK293; summary of the method: as §1
[19] = biological target: Sodium-dependent noradrenaline transporter (Homo sapiens) (UniProt P23975); assay: Displacement of [3H]nisoxetine from NET (unknown origin) expressed in HEK cells at 10 uM after 90 mins by microbeta counting analysis; assay type: cell-based; conditions: HEK293; summary of the method: as §1
[20] = biological target: Muscarinic acetylcholine receptor M4 (Homo sapiens) (UniProt P08173); assay: Binding affinity to human M4 receptor expressed in CHO cells at 10 uM after 90 mins by microbeta counting analysis; assay type: cell-based; summary of the method: as §1
[21] = biological target: Beta-3 adrenergic receptor (Homo sapiens) (UniProt P13945); assay: Binding affinity to human adrenergic beta3 receptor expressed in HEK Flp-In cells at 10 uM after 90 mins by microbeta counting analysis; assay type: cell-based; conditions: HEK293; summary of the method: as §1
[22] = biological target: 5-hydroxytryptamine receptor 5A (Homo sapiens) (UniProt P47898); assay: Displacement of [3H]LSD from human serotonin 5-HT5A receptor expressed in Flp-In CHO cells at 10 uM after 90 mins by microbeta counting analysis; assay type: cell-based; summary of the method: as §1
[23] = biological target: 5-hydroxytryptamine receptor 2A (Homo sapiens) (UniProt P28223); assay: Displacement of [3H]ketanserin from human serotonin 5-HT2A receptor expressed in HEKT cells at 10 uM after 90 mins by microbeta counting analysis; assay type: cell-based; summary of the method: as §1
[24] = biological target: Alpha-2B adrenergic receptor (Homo sapiens) (UniProt P18089); assay: Displacement of [3H]rauwolscine from adrenergic alpha2B receptor (unknown origin) expressed in HEKT cells at 10 uM after 90 mins by microbeta counting analysis; assay type: cell-based; summary of the method: as §1
[25] = biological target: 5-hydroxytryptamine receptor 2B (Homo sapiens) (UniProt P41595); assay: Displacement of [3H]LSD from human serotonin 5-HT2B receptor expressed in HEK cells at 10 uM after 90 mins by microbeta counting analysis; assay type: cell-based; conditions: HEK293; summary of the method: as §1
[26] = biological target: 5-hydroxytryptamine receptor 1E (Homo sapiens) (UniProt P28566); assay: Displacement of [3H]5-HT from human serotonin 5-HT1E receptor expressed in HEK cells at 10 uM after 90 mins by microbeta counting analysis; assay type: cell-based; conditions: HEK293; summary of the method: as §1
[27] = biological target: Delta-type opioid receptor (Homo sapiens) (UniProt P41143); assay: Displacement of [3H]DADLE from delta opioid receptor (unknown origin) expressed in HEK cells at 10 uM after 90 mins by microbeta counting analysis; assay type: cell-based; conditions: HEK293; summary of the method: as §1
[28] = biological target: D(1B) dopamine receptor (Homo sapiens) (UniProt P21918); assay: Displacement of [3H]SCH23390 from human dopamine D5 receptor expressed in HEKT cells at 10 uM after 90 mins by microbeta counting analysis; assay type: cell-based; summary of the method: as §1
[29] = biological target: D(1A) dopamine receptor (Homo sapiens) (UniProt P21728); assay: Displacement of [3H]SCH23390 from human dopamine D1 receptor expressed in HEKT cells at 10 uM after 90 mins by microbeta counting analysis; assay type: cell-based; summary of the method: as §1
Rattus norvegicus [30] = species on record: Rattus norvegicus; assay: Binding affinity to rat GABAB receptor at 10 uM after 90 mins by microbeta counting analysis; summary of the method: as §1
[31] = biological target: Histamine H3 receptor (Homo sapiens) (UniProt Q9Y5N1); assay: Displacement of [3H]alpha-methylhistamine from human H3 histamine receptor expressed in HEK cells at 10 uM after 90 mins by microbeta counting analysis; assay type: cell-based; conditions: HEK293; summary of the method: as §1
[32] = biological target: Alpha-2A adrenergic receptor (Homo sapiens) (UniProt P08913); assay: Displacement of [3H]rauwolscine from adrenergic alpha2A receptor (unknown origin) expressed in MDCK cells at 10 uM after 90 mins by microbeta counting analysis; assay type: cell-based; summary of the method: as §1
[33] = biological target: Alpha-1D adrenergic receptor (Homo sapiens) (UniProt P25100); assay: Displacement of [3H]prazosin from adrenergic alpha1D receptor (unknown origin) at 10 uM after 90 mins by microbeta counting analysis; summary of the method: as §1
DRG neuron = assay: Increase in Ca2+ uptake in mouse DRG neurons at 20 ug/ml by Fura-2 dye-based fluorescence microscopy; assay type: functional
Summary of the method: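 Mouse DRG cells plated in medium with additives and loaded with the Ca2+ dye Fura-2 AM. Compound applied directly at 20 μg/mL. Read-out is the fraction of cells showing a rise in Ca2+ concentration.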

[34] = biological target: D(3) dopamine receptor (Rattus norvegicus) (UniProt P19020); assay: Displacement of [3H]N-methylspiperone from rat dopamine D3 receptor expressed in HEKT cells at 10 uM after 90 mins by microbeta counting analysis; assay type: cell-based; summary of the method: as §1
[35] = biological target: Sodium-dependent dopamine transporter (Homo sapiens) (UniProt Q01959); assay: Displacement of [3H]WIN35428 from human DAT expressed in HEK cells at 10 uM after 90 mins by microbeta counting analysis; assay type: cell-based; conditions: HEK293
[36] = biological target: 5-hydroxytryptamine receptor 1A (Homo sapiens) (UniProt P08908); assay: Displacement of [3H]Way100635 from human serotonin 5-HT1A receptor expressed in CHO cells at 10 uM after 90 mins by microbeta counting analysis; assay type: cell-based; summary of the method: as §1
[37] = biological target: Sodium-dependent serotonin transporter (Homo sapiens) (UniProt P31645); assay: Displacement of [3H]citalopram from SERT (unknown origin) expressed in HEK cells at 10 uM after 90 mins by microbeta counting analysis; assay type: cell-based; conditions: HEK293; summary of the method: as §1
[38] = biological target: Alpha-1A adrenergic receptor (Homo sapiens) (UniProt P35348); assay: Displacement of [3H]prazosin from adrenergic alpha1A receptor (unknown origin) at 10 uM after 90 mins by microbeta counting analysis; summary of the method: as §1
[39] = biological target: Histamine H1 receptor (Homo sapiens) (UniProt P35367); assay: Displacement of [3H]pyrilamine from human H1 histamine receptor expressed in HEK cells at 10 uM after 90 mins by microbeta counting analysis; assay type: cell-based; conditions: HEK293; summary of the method: as §1
[40] = biological target: Histamine H4 receptor (Homo sapiens) (UniProt Q9H3N8); assay: Displacement of [3H]histamine from human H4 histamine receptor expressed in HEK cells at 10 uM after 90 mins by microbeta counting analysis; assay type: cell-based; conditions: HEK293; summary of the method: as §1
[41] = biological target: Sigma non-opioid intracellular receptor 1 (Rattus norvegicus) (UniProt Q9R0C9); assay: Displacement of [3H]pentazocine from rat sigma1 receptor at 10 uM after 90 mins by microbeta counting analysis; summary of the method: as §1
[42] = biological target: 5-hydroxytryptamine receptor 6 (Homo sapiens) (UniProt P50406); assay: Displacement of [3H]LSD from human serotonin 5-HT6 receptor expressed in HEK cells at 10 uM after 90 mins by microbeta counting analysis; assay type: cell-based; conditions: HEK293; summary of the method: as §1
[43] = biological target: 5-hydroxytryptamine receptor 2C (Homo sapiens) (UniProt P28335); assay: Displacement of [3H]Mesulergine from human serotonin 5-HT2C receptor expressed in Flp-IN HEK cells at 10 uM after 90 mins by microbeta counting analysis; assay type: cell-based; conditions: HEK293; summary of the method: as §1
[44] = biological target: Alpha-1B adrenergic receptor (Homo sapiens) (UniProt P35368); assay: Displacement of [3H]prazosin from adrenergic alpha1B receptor (unknown origin) expressed in HEKT cells at 10 uM after 90 mins by microbeta counting analysis; assay type: cell-based; summary of the method: as §1
Rattus norvegicus [45] = species on record: Rattus norvegicus; assay: Displacement of [3H]DTG from rat sigma2 receptor at 10 uM after 90 mins by microbeta counting analysis; summary of the method: as §1
[46] = biological target: Muscarinic acetylcholine receptor M2 (Homo sapiens) (UniProt P08172); assay: Binding affinity to human M2 receptor expressed in CHO cells at 10 uM after 90 mins by microbeta counting analysis; assay type: cell-based; summary of the method: as §1

Measured: Activity

Mu-type opioid receptor (Homo sapiens), sequence (P35372 whole entry): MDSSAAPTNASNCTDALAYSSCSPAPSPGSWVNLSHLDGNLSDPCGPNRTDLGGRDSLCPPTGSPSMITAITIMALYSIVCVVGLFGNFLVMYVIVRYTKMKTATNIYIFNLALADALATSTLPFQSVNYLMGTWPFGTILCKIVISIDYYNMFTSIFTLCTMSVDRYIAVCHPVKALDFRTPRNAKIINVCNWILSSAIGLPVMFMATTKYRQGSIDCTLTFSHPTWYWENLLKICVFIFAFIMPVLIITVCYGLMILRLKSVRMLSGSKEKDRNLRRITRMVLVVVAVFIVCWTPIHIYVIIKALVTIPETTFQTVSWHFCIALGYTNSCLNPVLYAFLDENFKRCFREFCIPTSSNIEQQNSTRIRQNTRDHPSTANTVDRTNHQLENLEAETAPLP
Sodium-dependent dopamine transporter (Homo sapiens), sequence (Q01959 whole entry): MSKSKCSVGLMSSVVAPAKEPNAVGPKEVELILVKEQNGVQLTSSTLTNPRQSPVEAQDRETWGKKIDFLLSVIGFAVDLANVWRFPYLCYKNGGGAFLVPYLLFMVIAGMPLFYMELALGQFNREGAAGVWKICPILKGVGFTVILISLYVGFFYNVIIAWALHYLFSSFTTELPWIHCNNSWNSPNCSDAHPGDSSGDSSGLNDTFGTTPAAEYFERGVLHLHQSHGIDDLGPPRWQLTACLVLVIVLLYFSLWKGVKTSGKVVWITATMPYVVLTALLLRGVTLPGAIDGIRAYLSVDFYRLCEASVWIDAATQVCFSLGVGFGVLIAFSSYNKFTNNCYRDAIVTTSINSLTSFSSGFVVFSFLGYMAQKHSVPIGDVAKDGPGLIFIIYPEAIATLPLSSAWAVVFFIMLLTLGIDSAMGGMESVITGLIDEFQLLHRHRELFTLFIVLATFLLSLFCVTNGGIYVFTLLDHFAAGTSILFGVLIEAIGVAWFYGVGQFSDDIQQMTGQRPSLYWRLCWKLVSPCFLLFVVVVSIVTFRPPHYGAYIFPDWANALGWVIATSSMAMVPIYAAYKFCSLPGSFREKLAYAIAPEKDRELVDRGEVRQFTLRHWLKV
D(4) dopamine receptor (Homo sapiens), sequence (P21917 whole entry): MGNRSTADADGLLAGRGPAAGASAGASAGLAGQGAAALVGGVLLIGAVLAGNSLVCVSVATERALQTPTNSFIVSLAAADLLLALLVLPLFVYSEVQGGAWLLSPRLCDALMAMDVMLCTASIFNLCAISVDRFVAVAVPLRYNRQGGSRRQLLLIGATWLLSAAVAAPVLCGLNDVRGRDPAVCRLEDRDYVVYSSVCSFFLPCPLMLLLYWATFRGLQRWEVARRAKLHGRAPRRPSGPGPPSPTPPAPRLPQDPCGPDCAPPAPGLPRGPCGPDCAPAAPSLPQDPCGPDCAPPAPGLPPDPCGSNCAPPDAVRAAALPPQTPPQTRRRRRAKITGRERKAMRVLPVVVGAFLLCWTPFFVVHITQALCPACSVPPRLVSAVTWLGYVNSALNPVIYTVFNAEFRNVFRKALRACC
5-hydroxytryptamine receptor 1E (Homo sapiens), sequence (P28566 whole entry): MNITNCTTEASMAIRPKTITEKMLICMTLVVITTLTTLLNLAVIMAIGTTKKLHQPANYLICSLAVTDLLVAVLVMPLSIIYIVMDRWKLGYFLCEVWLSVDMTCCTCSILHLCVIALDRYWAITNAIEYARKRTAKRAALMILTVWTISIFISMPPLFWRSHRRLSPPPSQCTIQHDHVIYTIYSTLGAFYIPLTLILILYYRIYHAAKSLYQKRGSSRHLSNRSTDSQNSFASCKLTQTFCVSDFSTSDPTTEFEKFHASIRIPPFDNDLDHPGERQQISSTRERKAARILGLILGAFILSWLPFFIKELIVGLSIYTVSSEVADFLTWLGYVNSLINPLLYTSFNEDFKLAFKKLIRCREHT
5-hydroxytryptamine receptor 2C (Homo sapiens), sequence (P28335 whole entry): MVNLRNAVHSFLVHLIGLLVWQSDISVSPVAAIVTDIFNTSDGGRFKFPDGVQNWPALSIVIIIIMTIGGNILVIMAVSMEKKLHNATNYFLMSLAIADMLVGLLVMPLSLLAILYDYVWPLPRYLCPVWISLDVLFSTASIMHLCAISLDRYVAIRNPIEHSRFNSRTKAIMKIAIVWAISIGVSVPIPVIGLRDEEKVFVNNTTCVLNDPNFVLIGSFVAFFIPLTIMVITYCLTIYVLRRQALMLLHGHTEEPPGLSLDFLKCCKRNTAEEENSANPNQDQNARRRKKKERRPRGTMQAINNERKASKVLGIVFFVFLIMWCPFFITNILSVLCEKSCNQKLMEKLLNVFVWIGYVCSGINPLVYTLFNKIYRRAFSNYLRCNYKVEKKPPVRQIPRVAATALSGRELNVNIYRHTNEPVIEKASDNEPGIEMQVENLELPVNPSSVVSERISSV
5-hydroxytryptamine receptor 1A (Homo sapiens), sequence (P08908 whole entry): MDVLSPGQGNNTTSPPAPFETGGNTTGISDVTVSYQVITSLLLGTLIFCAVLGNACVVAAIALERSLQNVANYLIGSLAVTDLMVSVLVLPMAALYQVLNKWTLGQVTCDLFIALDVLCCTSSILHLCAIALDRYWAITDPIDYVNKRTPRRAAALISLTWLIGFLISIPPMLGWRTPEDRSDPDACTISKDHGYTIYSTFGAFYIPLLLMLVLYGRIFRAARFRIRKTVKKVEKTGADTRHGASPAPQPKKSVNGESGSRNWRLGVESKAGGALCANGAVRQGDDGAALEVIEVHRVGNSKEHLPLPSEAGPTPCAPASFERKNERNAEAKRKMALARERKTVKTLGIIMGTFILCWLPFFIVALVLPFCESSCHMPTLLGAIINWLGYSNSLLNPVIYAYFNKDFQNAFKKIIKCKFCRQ
5-hydroxytryptamine receptor 6 (Homo sapiens), sequence (P50406 whole entry): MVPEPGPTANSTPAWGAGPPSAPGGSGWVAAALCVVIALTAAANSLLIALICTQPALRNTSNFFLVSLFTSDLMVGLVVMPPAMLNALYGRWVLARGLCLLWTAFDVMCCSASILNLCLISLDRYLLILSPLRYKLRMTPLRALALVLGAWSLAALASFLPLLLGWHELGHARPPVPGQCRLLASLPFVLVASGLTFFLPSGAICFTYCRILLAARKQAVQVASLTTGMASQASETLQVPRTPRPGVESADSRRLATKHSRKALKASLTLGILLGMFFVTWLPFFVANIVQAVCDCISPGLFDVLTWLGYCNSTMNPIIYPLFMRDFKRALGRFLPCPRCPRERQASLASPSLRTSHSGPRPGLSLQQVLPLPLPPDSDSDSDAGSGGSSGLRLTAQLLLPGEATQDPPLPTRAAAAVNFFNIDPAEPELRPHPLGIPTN
Alpha-1B adrenergic receptor (Homo sapiens), sequence (P35368 whole entry): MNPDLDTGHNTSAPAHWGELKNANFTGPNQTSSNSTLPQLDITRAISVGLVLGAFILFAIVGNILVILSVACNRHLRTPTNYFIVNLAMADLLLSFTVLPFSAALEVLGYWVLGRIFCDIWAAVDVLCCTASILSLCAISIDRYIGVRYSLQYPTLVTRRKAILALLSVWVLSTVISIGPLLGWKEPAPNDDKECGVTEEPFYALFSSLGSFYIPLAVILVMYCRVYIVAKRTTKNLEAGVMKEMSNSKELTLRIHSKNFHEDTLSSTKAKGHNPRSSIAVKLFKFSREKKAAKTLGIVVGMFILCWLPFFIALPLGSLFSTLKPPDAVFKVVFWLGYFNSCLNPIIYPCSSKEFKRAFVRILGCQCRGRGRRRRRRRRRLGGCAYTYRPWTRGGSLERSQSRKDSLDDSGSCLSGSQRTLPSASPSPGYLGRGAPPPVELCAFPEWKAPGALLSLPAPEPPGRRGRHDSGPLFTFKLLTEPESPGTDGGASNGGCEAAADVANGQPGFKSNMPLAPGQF
D(3) dopamine receptor (Rattus norvegicus), sequence (P19020 whole entry): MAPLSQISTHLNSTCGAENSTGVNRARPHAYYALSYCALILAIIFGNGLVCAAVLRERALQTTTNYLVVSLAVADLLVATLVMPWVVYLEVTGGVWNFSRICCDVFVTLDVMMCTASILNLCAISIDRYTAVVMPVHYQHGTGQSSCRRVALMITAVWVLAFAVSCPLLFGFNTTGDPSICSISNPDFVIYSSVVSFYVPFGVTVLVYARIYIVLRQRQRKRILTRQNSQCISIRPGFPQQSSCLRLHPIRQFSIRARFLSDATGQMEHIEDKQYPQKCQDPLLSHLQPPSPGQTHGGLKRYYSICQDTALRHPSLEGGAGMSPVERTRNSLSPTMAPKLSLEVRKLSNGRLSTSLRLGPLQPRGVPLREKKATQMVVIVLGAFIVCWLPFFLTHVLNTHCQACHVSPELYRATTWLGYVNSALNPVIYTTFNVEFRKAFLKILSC
5-hydroxytryptamine receptor 1B (Homo sapiens), sequence (P28222 whole entry): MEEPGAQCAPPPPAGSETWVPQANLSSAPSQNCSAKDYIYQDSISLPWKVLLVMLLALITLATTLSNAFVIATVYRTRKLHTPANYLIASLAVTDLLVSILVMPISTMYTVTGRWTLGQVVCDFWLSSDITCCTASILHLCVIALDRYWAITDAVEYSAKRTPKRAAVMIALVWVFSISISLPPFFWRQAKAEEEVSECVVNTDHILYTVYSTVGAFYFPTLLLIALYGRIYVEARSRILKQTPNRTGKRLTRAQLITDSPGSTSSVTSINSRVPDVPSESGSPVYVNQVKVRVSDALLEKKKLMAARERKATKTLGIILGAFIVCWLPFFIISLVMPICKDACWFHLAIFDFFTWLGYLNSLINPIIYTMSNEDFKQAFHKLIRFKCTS
D(2) dopamine receptor (Homo sapiens), sequence (P14416 whole entry): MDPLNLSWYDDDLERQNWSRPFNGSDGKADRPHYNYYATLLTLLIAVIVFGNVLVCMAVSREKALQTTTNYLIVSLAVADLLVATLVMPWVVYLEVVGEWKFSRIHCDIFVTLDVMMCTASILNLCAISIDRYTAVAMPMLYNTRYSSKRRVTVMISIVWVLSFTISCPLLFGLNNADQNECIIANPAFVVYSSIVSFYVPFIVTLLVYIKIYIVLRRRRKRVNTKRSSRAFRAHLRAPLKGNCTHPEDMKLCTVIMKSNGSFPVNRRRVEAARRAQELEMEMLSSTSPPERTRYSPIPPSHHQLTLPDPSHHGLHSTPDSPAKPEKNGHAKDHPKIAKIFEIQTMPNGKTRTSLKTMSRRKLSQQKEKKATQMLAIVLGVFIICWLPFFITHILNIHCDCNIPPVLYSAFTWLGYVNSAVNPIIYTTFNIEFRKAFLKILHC

COC(=O)CCc1cc2cc(C)oc(=O)c2c(O)c1O
active: DRG neuron
Not Active: [7]
inactive: all other assays above
